Test results from ChEMBL document CHEMBL1817567, “Design of benzimidazole- and benzoxazole-2-thione derivatives as inhibitors of bacterial hyaluronan lyase” (Eur J Med Chem, 2011).
Values after ≈ are worked out from the molar mass of the structure shown. Active and inactive are the calls of the source. The rule behind the calls is not given here.

Tests used:
[1] = target: T1, Hyaluronidase (Bos taurus) (UniProt Q8SQG8+Q5E985); assay: Inhibition of bovine testes hyaluronidase at 3800 uM after 30 mins at pH 5 by turbidimetric analysis; assay type: protein assay
T1 sequence (Q5E985 whole entry, looked up): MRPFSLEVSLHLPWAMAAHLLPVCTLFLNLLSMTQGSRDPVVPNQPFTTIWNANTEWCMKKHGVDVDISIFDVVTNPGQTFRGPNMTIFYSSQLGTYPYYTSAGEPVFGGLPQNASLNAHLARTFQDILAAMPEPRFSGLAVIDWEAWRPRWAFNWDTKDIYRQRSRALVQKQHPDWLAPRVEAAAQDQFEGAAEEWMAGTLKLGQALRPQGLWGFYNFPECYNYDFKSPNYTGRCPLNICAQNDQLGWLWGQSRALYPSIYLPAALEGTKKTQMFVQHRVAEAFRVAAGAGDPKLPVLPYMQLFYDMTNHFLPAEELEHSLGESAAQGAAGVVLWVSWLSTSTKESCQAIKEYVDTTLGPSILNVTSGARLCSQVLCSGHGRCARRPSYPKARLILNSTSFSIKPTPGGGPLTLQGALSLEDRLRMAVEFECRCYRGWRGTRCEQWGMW
T1 sequence (Q8SQG8 whole entry, looked up): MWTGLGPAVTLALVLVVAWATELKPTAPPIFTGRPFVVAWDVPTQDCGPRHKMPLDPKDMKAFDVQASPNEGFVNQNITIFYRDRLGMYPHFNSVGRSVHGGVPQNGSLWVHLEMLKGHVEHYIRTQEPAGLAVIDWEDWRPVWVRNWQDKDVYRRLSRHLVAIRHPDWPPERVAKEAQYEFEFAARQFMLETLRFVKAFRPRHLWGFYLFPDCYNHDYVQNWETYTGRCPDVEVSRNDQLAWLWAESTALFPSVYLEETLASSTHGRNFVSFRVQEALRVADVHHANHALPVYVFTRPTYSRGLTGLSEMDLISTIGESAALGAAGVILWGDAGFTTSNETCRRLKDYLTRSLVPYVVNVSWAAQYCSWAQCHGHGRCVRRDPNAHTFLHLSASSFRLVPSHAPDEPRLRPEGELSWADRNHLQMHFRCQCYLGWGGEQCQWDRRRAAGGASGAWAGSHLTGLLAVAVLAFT

Streptococcus agalactiae [2] = assay: Inhibition of Streptococcus agalactiae 4755 hyaluronidase at 2000 uM after 30 mins at pH 5.0 by turbidimetric analysis
Procedure, shortened: (§1)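 SagHyal4755 (2.9 ng) with BSA and hyaluronan (2 mg/ml stock) in citrate–phosphate/NaCl buffer pH 5.0, 3.8% DMSO final, 30 min at 37 °C. Stopped by alkaline 2.5% CTAB, then 20 min at 25 °C. Residual-substrate turbidity read at 600 nm; no-inhibitor sample = 100%, no-enzyme sample = 0% activity. Enzyme-free compound controls were run.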

[3] = target: T1, Hyaluronidase (Bos taurus); assay: Inhibition of bovine testes hyaluronidase at 460 uM after 30 mins at pH 5 by turbidimetric analysis; assay type: protein assay
[4] = Aqueous solubility of the compound in water; assay type: physicochemical
Procedure, shortened: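 Turbidity at 600 nm of test compound in DMSO added to citrate–phosphate buffer (pH 5 and pH 7.4), water and BSA (0.2 mg/ml stock), at various concentrations, read against a water reference. Enzyme testing used only concentrations showing no turbidity.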

[5] = target: T1, Hyaluronidase (Bos taurus); assay: Inhibition of bovine testes hyaluronidase at 190 uM after 30 mins at pH 5 by turbidimetric analysis; assay type: protein assay
[6] = target: T1, Hyaluronidase (Bos taurus); assay: Inhibition of bovine testes hyaluronidase at 100 uM after 30 mins at pH 5 by turbidimetric analysis; assay type: protein assay
[7] = target: T1, Hyaluronidase (Bos taurus); assay: Inhibition of bovine testes hyaluronidase at 400 uM after 30 mins at pH 5 by turbidimetric analysis; assay type: protein assay
[8] = target: T1, Hyaluronidase (Bos taurus); assay: Inhibition of bovine testes hyaluronidase at 63 uM after 30 mins at pH 5 by turbidimetric analysis; assay type: protein assay
[9] = target: T1, Hyaluronidase (Bos taurus); assay: Inhibition of bovine testes hyaluronidase at 80 uM after 30 mins at pH 5 by turbidimetric analysis; assay type: protein assay
[10] = target: T1, Hyaluronidase (Bos taurus); assay: Inhibition of bovine testes hyaluronidase at 380 uM after 30 mins at pH 5 by turbidimetric analysis; assay type: protein assay
[11] = target: T1, Hyaluronidase (Bos taurus); assay: Inhibition of bovine testes hyaluronidase at 170 uM after 30 mins at pH 5 by turbidimetric analysis; assay type: protein assay
[12] = target: T1, Hyaluronidase (Bos taurus); assay: Inhibition of bovine testes hyaluronidase at 4200 uM after 30 mins at pH 5 by turbidimetric analysis; assay type: protein assay
[13] = target: T1, Hyaluronidase (Bos taurus); assay: Inhibition of bovine testes hyaluronidase at 49 uM after 30 mins at pH 5 by turbidimetric analysis; assay type: protein assay
[14] = target: T1, Hyaluronidase (Bos taurus); assay: Inhibition of bovine testes hyaluronidase at 130 uM after 30 mins at pH 5 by turbidimetric analysis; assay type: protein assay
[15] = target: T1, Hyaluronidase (Bos taurus); assay: Inhibition of bovine testes hyaluronidase at 2000 uM after 30 mins at pH 5 by turbidimetric analysis; assay type: protein assay
[16] = target: T1, Hyaluronidase (Bos taurus); assay: Inhibition of bovine testes hyaluronidase at 180 uM after 30 mins at pH 5 by turbidimetric analysis; assay type: protein assay
[17] = target: T1, Hyaluronidase (Bos taurus); assay: Inhibition of bovine testes hyaluronidase at 200 uM after 30 mins at pH 5 by turbidimetric analysis; assay type: protein assay
[18] = target: T1, Hyaluronidase (Bos taurus); assay: Inhibition of bovine testes hyaluronidase at 150 uM after 30 mins at pH 5 by turbidimetric analysis; assay type: protein assay
[19] = Inhibition of Streptococcus agalactiae 4755 hyaluronidase at pH 7.4 after 3 hrs by turbidimetric analysis
Procedure, shortened: (§2)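 Same turbidimetric hyaluronan-lyase assay at pH 7.4 (citrate–phosphate/NaCl): SagHyal4755 2.9 ng, hyaluronan (2 mg/ml stock), BSA, 3.8% DMSO final, 3 h at 37 °C. CTAB (2.5%, in 0.5 M NaOH) precipitation, 20 min at 25 °C, A600. Activity scaled between no-inhibitor and no-enzyme samples.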

Streptococcus agalactiae [20] = assay: Inhibition of Streptococcus agalactiae 4755 hyaluronidase at 130 uM after 30 mins at pH 5.0 by turbidimetric analysis; procedure, shortened: as §1
[21] = Inhibition of Streptococcus agalactiae hyaluronidase
[22] = Inhibition of Streptococcus agalactiae 4755 hyaluronidase at pH 7.4; procedure, shortened: as §2
[23] = Inhibition of Streptococcus agalactiae 4755 hyaluronidase at pH 5.0 after 30 mins by turbidimetric analysis; procedure, shortened: as §1
[24] = Inhibition of Streptococcus agalactiae 4755 hyaluronidase at pH 5.0; procedure, shortened: as §1
[25] = Inhibition of Streptococcus agalactiae 4755 hyaluronidase after 30 mins by turbidimetric analysis; procedure, shortened: as §1
Streptococcus agalactiae [26] = assay: Inhibition of Streptococcus agalactiae 4755 hyaluronidase at 80 uM after 30 mins at pH 5.0 by turbidimetric analysis; procedure, shortened: as §1
Streptococcus agalactiae [27] = assay: Inhibition of Streptococcus agalactiae 4755 hyaluronidase at 200 uM after 3 hrs at pH 7.4 by turbidimetric analysis; procedure, shortened: as §2
Streptococcus agalactiae [28] = assay: Inhibition of Streptococcus agalactiae 4755 hyaluronidase at 63 uM after 30 mins at pH 5.0 by turbidimetric analysis; procedure, shortened: as §1
Streptococcus agalactiae [29] = assay: Inhibition of Streptococcus agalactiae 4755 hyaluronidase at 4200 uM after 30 mins at pH 5.0 by turbidimetric analysis; procedure, shortened: as §1
Streptococcus agalactiae [30] = assay: Inhibition of Streptococcus agalactiae 4755 hyaluronidase at 4200 uM after 3 hrs at pH 7.4 by turbidimetric analysis; procedure, shortened: as §2
Streptococcus agalactiae [31] = assay: Inhibition of Streptococcus agalactiae 4755 hyaluronidase at 2000 uM after 3 hrs at pH 7.4 by turbidimetric analysis; procedure, shortened: as §2
Streptococcus agalactiae [32] = assay: Inhibition of Streptococcus agalactiae 4755 hyaluronidase at 150 uM after 30 mins at pH 5.0 by turbidimetric analysis; procedure, shortened: as §1
Streptococcus agalactiae [33] = assay: Inhibition of Streptococcus agalactiae 4755 hyaluronidase at 300 uM after 3 hrs at pH 7.4 by turbidimetric analysis; procedure, shortened: as §2
Streptococcus agalactiae [34] = assay: Inhibition of Streptococcus agalactiae 4755 hyaluronidase at 400 uM after 30 mins at pH 5.0 by turbidimetric analysis; procedure, shortened: as §1
Streptococcus agalactiae [35] = assay: Inhibition of Streptococcus agalactiae 4755 hyaluronidase at 1000 uM after 3 hrs at pH 7.4 by turbidimetric analysis; procedure, shortened: as §2

inhibition [1]	inhibition [3]	solubility [4]	inhibition [5]	inhibition [6]	inhibition [7]	inhibition [8]	inhibition [9]	inhibition [10]	inhibition [11]	inhibition [12]	inhibition [13]	inhibition [14]	inhibition [15]	inhibition [16]	inhibition [17]	inhibition [18]	IC50 [19]	SMILES	other results
inactive	inactive	2000 µM (≈ 354 µg/mL)	inactive	inactive	inactive	inactive	inactive	inactive	inactive	inactive	inactive	inactive	inactive	inactive	inactive	inactive	1470 µM	CC(=O)n1c(=O)oc2ccccc21	inhibition (Streptococcus agalactiae [2]): inactive
inactive	inactive	130 µM (≈ 32.4 µg/mL)	inactive	inactive	inactive	inactive	inactive	inactive	inactive	inactive	inactive	inactive	inactive	inactive	inactive	inactive	29 µM	CCCCCC(=O)n1c(=S)oc2ccccc21	inhibition (Streptococcus agalactiae [20]): 51%
–	–	–	–	–	–	–	–	–	–	–	–	–	–	–	–	–	–	CC1(C)[C@@H](O)CC[C@]2(C)[C@H]3C(=O)C=C4[C@@H]5C[C@@](C)(C(=O)O)CC[C@]5(C)CC[C@@]4(C)[C@]3(C)CC[C@@H]12 [ENOXOLONE]	IC50 [21]: 60 µM
inactive	inactive	–	inactive	inactive	inactive	inactive	inactive	inactive	inactive	inactive	inactive	inactive	inactive	inactive	inactive	inactive	16 µM	CCCCCCCCCCn1c(-c2ccc(OS(N)(=O)=O)cc2)cc2ccc(OS(N)(=O)=O)cc21	IC50 [22]: 16 µM; IC50 [23]: 11 µM; IC50 [24]: 11 µM
inactive	inactive	–	inactive	inactive	inactive	inactive	inactive	inactive	inactive	inactive	inactive	inactive	inactive	inactive	inactive	inactive	–	CCCCCCCCCCCCCCCC(=O)OC[C@H](O)[C@H]1OC(=O)C(O)=C1O [ASCORBYL PALMITATE]	IC50 [23]: 4.2 µM; IC50 [25]: 4.2 µM
inactive	inactive	80 µM (≈ 22.5 µg/mL)	inactive	inactive	inactive	inactive	inactive	inactive	inactive	inactive	inactive	inactive	inactive	inactive	inactive	inactive	–	O=C(/C=C/c1ccccc1)n1c(=S)oc2ccccc21	inhibition (Streptococcus agalactiae [26]): 9%; inhibition (Streptococcus agalactiae [27]): 36%
inactive	inactive	63 µM (≈ 24.5 µg/mL)	inactive	inactive	inactive	inactive	inactive	inactive	inactive	inactive	inactive	inactive	inactive	inactive	inactive	inactive	17 µM	CCCCCCCCCCCCCCCC(=O)n1c(=S)oc2ccccc21	inhibition (Streptococcus agalactiae [28]): 23%
inactive	inactive	4200 µM (≈ 749 µg/mL)	inactive	inactive	inactive	inactive	inactive	inactive	inactive	inactive	inactive	inactive	inactive	inactive	inactive	inactive	–	CCn1c(S)nc2ccccc21	inhibition (Streptococcus agalactiae [29]): 19%; inhibition (Streptococcus agalactiae [30]): 28%
inactive	inactive	–	inactive	inactive	inactive	inactive	inactive	inactive	inactive	inactive	inactive	inactive	inactive	inactive	inactive	inactive	–	COC(=O)c1ccc2oc(=S)[nH]c2c1	IC50 [23]: 1300 µM; inhibition (Streptococcus agalactiae [31]): 27%
inactive	inactive	150 µM (≈ 35 µg/mL)	inactive	inactive	inactive	inactive	inactive	inactive	inactive	inactive	inactive	inactive	inactive	inactive	inactive	inactive	–	CCCCCC(=O)n1c(=O)oc2ccccc21	inhibition (Streptococcus agalactiae [32]): inactive; inhibition (Streptococcus agalactiae [33]): inactive
inactive	inactive	400 µM (≈ 71.7 µg/mL)	inactive	inactive	inactive	inactive	inactive	inactive	inactive	inactive	inactive	inactive	inactive	inactive	inactive	inactive	–	CCn1c(=S)oc2ccccc21	inhibition (Streptococcus agalactiae [34]): 46%; inhibition (Streptococcus agalactiae [35]): 17%
